Tests used:
[1] = Selectivity index, ratio of CC50 to EC50; format: functional
In short: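 Ratio of CC50 (mock-infected MT-4 viability, MTT) to EC50 (protection of MT-4 cells from HIV-1 cytopathicity, MTT).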

MT4 [2] = test: Effective concentration against HIV-1 induced cytopathicity in MT-4 cells using MTT method; format: functional, cell-based; settings: Homo sapiens
In short: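 MT-4 cells acutely infected with HIV-1; inhibition of virus-induced cytopathicity; viable cells determined by MTT; EC50 = dose (µM) giving 50% protection from cytopathicity.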

MT4 [3] = test: 50% cytotoxic concentration against mock-infected MT-4 cells using MTT method; format: functional; settings: Homo sapiens
In short: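 Viability of mock-infected MT-4 cells run in parallel with the antiviral assay; viable cells counted by MTT; CC50 = dose (µM) reducing viability by 50%.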

Structure (SMILES)	Selectivity [1]	EC50 (MT4 [2]) [µM]	CC50 (MT4 [3]) [µM]
CC(C)OC(=O)c1cc(CO)cn1S(=O)(=O)c1cc(Cl)ccc1N	1160	0.1	116
CCOC(=O)c1cc(CNc2ccccc2)cn1S(=O)(=O)c1cc(Cl)ccc1N	> 55.5	3.1	> 200
C=Cc1cc(C(=O)OCC)n(S(=O)(=O)c2cc(Cl)ccc2N)c1	274	0.17	47
CCOC(=O)c1cccn1S(=O)(=O)c1cc(Cl)ccc1-n1cccc1	–	> 110	110
CCOC(=O)c1cc(COc2ccccc2)cn1S(=O)(=O)c1cc(Cl)ccc1N	> 49	4.1	> 200
Cc1ccnc2c1NC(=O)c1cccnc1N2C1CC1 [NEVIRAPINE]	–	0.35	> 200
CCOC(=O)c1cc(CO)cn1S(=O)(=O)c1cc(Cl)ccc1N	5330	0.045	240
CC(C)OC(=O)c1cc(CNc2ccccc2)cn1S(=O)(=O)c1cc(Cl)ccc1N	200	0.2	40
CCOC(=O)c1cc(C(C)O)cn1S(=O)(=O)c1cc(Cl)ccc1N (stereo unspecified)	460	0.25	115
CCOC(=O)c1cc(C)cn1S(=O)(=O)c1cc(Cl)ccc1N	> 2220	0.09	> 200
CCOC(=O)c1cccn1S(=O)(=O)c1c(N)cccc1Cl	2.5	72	180
CCOC(=O)c1cccn1S(=O)(=O)c1cc(Cl)ccc1N	> 1430	–	> 200
CCOC(=O)c1cc(COC)cn1S(=O)(=O)c1cc(Cl)ccc1N	> 500	0.4	> 200
